Measured values taken from BindingDB's records for doi:10.1021/acs.jmedchem.8b01529 (Boston University, 2019).

Biological target: DNA-(apurinic or apyrimidinic site) endonuclease (Homo sapiens, UniProt P27695)
Test: Inhibition of full length human APE1 assessed as reduction in endonuclease activity by measuring DNA cleavage of abasic sites using 6-FAM labelled two annealed oligonucleotides as AP site mimic substrate by fluorescence-based assay
How it was run: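 Purified full-length APE1 (0.25-1.25 nM) added at once to 50 nM annealed duplex: 5'-6-FAM-labelled AP-site-mimic strand paired with a quencher-labelled strand. Buffer 50 mM Tris, 1 mM MgCl2, 50 mM NaCl, pH 7.5. Compound in triplicate, 10-point 1:2 dilution from 100 μM. Fluorescence from cleavage read kinetically at five 1-min intervals. Reaction rate compared with DMSO vehicle.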

Sequence of DNA-(apurinic or apyrimidinic site) endonuclease (P27695 whole entry): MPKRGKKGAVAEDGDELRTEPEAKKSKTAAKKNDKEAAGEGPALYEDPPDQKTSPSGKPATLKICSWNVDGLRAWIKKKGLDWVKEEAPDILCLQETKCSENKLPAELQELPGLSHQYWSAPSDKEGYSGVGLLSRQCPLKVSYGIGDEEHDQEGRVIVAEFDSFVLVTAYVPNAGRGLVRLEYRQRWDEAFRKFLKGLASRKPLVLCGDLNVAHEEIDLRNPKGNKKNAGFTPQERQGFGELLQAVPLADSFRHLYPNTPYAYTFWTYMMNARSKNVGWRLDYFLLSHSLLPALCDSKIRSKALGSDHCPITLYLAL

| IC50 [µM] | SMILES |
| --- | --- |
| 5.4 | Cc1ccc(S(=O)(=O)n2cccc2[C@@H]2NC(=O)[C@H](Cc3c[nH]c4ccccc34)NC(=O)C(Oc3ccccc3)CCOC(=O)C/C=C/[C@@H]2C)cc1 (some centres not stated) |
| 1.2 | Cc1ccc(S(=O)(=O)n2cccc2[C@@H]2NC(=O)[C@H](Cc3c[nH]c4ccccc34)NC(=O)C(c3ccccc3)CCOC(=O)C/C=C/[C@@H]2C)cc1 (some centres not stated) |
